# Screens as filed in PubChem BioAssay.
# Shown are actives, neighbours in structure and some others; about 4% of the full set was active somewhere.
# OX1R antag-1 = antagonists of human orexin 1 receptor (OX1R) | 330,000 tested, 1.8% active | OX1R-expressing cells, FRET antagonist read-out | inhibition, % at 6.6 µM | O43613; in the data active = inhibition mostly above about 38%, no sharp cut-off; inactive = mostly below about 40%;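 also: 0% = agonist challenge alone and 100% = reference antagonist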
# Target sequence (O43613 whole entry, looked up): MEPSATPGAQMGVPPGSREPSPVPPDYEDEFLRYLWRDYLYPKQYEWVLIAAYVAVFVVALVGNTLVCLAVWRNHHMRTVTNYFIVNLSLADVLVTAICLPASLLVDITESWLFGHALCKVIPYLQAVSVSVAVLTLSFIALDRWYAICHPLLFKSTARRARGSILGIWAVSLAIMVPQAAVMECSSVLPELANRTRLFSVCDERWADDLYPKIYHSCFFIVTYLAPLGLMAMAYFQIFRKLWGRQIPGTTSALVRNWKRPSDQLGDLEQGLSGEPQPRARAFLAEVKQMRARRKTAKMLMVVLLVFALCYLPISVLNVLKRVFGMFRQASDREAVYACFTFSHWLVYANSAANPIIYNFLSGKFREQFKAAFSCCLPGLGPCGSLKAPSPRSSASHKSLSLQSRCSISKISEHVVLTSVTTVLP
# NTR1 ag = agonists of human neurotensin receptor NTR1 | P30989 | NTR1-U2OS beta-arrestin-GFP spot imaging, agonist mode | activation, % at 20 µM | 330,000 tested, 0.17% active | AID 493036;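 active = activation at or above 40% of the spot to cytoplasm intensity ratio, with at least 20 cells analyzed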;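 also: 0% = DMSO without peptide and 100% = 100 nM NTR1 peptide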
# TAAR1 antag = antagonists of human TAAR1; CHO RD-HGA16 TAAR1, Fluo-8 calcium fluorescence, antagonist; inhibition, % at 3 µM; 360,000 tested, 1.5% active;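 active = inhibition above a per-plate cutoff, the mean inhibition of test compounds on that plate plus 3 SD, cut at about 49% in these data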;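 also: 0% = DMSO plus EC80 beta-PEA response and 100% = DMSO alone without agonist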
#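 Test system: hTAAR1-expressing CHO RD-HGA16 cells, Gα16-coupled; Probe or stimulus: EC80 β-phenethylamine stimulus; Compound dosing: single nominal final test compound concentration of 3 µM; Timing: 140 s kinetic read after compound, 140 s after agonist; Signal: Fluo-8 calcium-sensitive fluorescence; Measure: % inhibition of agonist calcium response; Controls: DMSO and EC80 PEA controls.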
# TAAR1 ag = human TAAR1 agonism | AID 624467 | CHO RD-HGA16 TAAR1, Fluo-8 calcium fluorescence; vehicle wells 0%, saturating PEA agonist 100% | 360,000 tested, 0.99% active | activation, % at 3 µM;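 active = activation above the mean activation of all test compounds in the run plus 3 SD, cut at about 38% in these data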
#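 Test system: RD-HGA16 (CHO) cells co-expressing Gα16 and hTAAR1 | Doses: Single dose, 3 µM | Schedule: 17-24 h seeding, 75 min 37 °C dye, 30 min RT | Evaluation: % activation from peak over basal fluorescence ratio, DMSO-to-PEA scaled | Technique: Kinetic Fluo-8 calcium fluorescence | Benchmarks: Low control DMSO, high control PEA (EC100)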
# CHO parental Ca = signal in parental CHO cells, OX1R antagonist counter-screen | inhibition, % at 5.6 µM | parental CHO-K1, ATP-induced calcium, Fluo-8 fluorescence | 330,000 tested, 0.63% active;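 active = inhibition above that plate's mean sample inhibition plus 3 SD, cut at about 26% in these data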;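 also: 0% = ATP-challenged DMSO wells and 100% = DMSO wells without ATP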
#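 Test system: untransfected parental CHO cell line. Compound: one dose, 5.6 µM nominal. Detection: intracellular calcium via Fluo-8 no-wash fluorescent dye. Measure: % inhibition. Benchmarks: ATP-challenged DMSO wells low, unchallenged DMSO wells high.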
# OX1R antag-2 = blocks the human orexin 1 receptor. O43613. CHO/OX1R cells, Fluo-8 calcium fluorescence, orexin A. inhibition, % at 5 µM. 330,000 tested, 0.43% active. AID 434989;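 active = inhibition above its plate's threshold, mean inhibition of all tested compounds on the plate plus 3 SD, cut at about 37% in these data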;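 also: 0% = orexin A challenge wells and 100% = SB-334867-A antagonist wells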
# TAAR1 ag confirm = human TAAR1 agonism, confirmed. shares compounds with TAAR1 ag. CHO RD-HGA16 TAAR1, Fluo-8 calcium fluorescence; scaled: DMSO 0%, maximal phenethylamine 100%. activation, % at 3 µM. 2,400 tested, 82% active. AID 651783;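 active = activation above a cutoff set at the run's mean compound activation plus 3 SD, cut at about 39% in these data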
# Ga16 nonsel ag = counter-screen for TAAR1 agonists: nonselective agonists in parental cells; shares compounds with TAAR1 ag; activation, % at 3 µM; AID 651787; 2,400 tested, 50% active; CHO-Ga16 parental, Fluo-8 calcium fluorescence; normalized to maximal ATP response, DMSO zero;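 active = activation above the run cutoff, the mean activation over all tested wells plus 3 SD, cut at about 12% in these data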;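 also: 0% = DMSO wells and 100% = maximal ATP response on the peak over basal ratio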
# TAAR1 desens = TAAR1 response desensitization, agonist counter-screen. AID 651951. 2,400 tested, 46% active. shares compounds with TAAR1 ag. CHO RD-HGA16 hTAAR1, Fluo-8 calcium, beta-PEA response inhibition. inhibition, % at 3 µM;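 active = inhibition above the run cutoff, the mean inhibition of all test compounds plus 3 SD, cut at about 49% in these data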;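 also: beta-PEA stimulus applied at its EC80; loss of beta-PEA calcium signal after compound pretreatment read as receptor desensitization; 0% = DMSO with beta-PEA at EC80 and 100% = DMSO alone without agonist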
# Ga16 antag count = counter-screen for TAAR1 agonists: nonselective Ga16 antagonists; CHO-Ga16 ATP-induced calcium, Fluo-8 fluorescence; shares compounds with TAAR1 ag; 2,400 tested, 39% active; inhibition, % at 3 µM;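 active = inhibition above the plate's mean compound inhibition plus 3 SD, computed per plate, cut at about 22% in these data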;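 also: 0% = EC80 ATP with DMSO and 100% = DMSO wells without ATP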
# * marks the source's active call; other numbers are inactive results; x = no result shown.
SMILES,OX1R antag-1,NTR1 ag,TAAR1 antag,TAAR1 ag,CHO parental Ca,OX1R antag-2,TAAR1 ag confirm,Ga16 nonsel ag,TAAR1 desens,Ga16 antag count
O=C(Nc1cccc(-n2cccn2)c1)C1CCCN(Cc2cc3ccccc3[nH]2)C1 (stereo unspecified),x,2,7,18,x,x,x,x,x,x
C/C(=N\NC(=O)c1nnn(-c2nonc2N)c1-c1cccs1)c1ccc(C)cc1,7,5,10,103*,-9,-7,104*,72*,16,6
C=CCNc1nc(C(F)(F)F)nc2c1nnn2Cc1ccccc1Cl,2,4,16,50*,10,-2,54*,35*,9,4
CC(=O)Nc1ccc(NC(=O)c2ccc(-c3ccccc3Cl)o2)cc1,x,1,54*,58*,x,x,40*,43*,57*,38*
CN1CCN(C2=C(Cl)C(=O)c3ccccc3C2=O)CC1,x,x,18,4,x,x,x,x,x,x
COc1ccc(CC(N)c2csc(Nc3nncc4ccccc34)n2)cc1 (stereo unspecified),x,x,37,61*,x,x,82*,34*,52*,32*
Cc1ccc(C2c3c(n[nH]c3C(C)C)C(=O)N2c2ccccc2)cc1 (stereo unspecified),x,x,-57,14,x,x,x,x,x,x
COc1ccc(CN2C3CCC2CC(NC(=O)c2cc(OC)c(OC)c(OC)c2)C3)cc1 (stereo unspecified),-2,-2,6,1,-15,-24,x,x,x,x
CC(C)CC1=NN2C(=N)/C(=C\c3coc4ccccc4c3=O)C(=O)N=C2S1,x,x,104*,355*,x,x,149*,131*,82*,80*
COc1ccc(CCNC(=O)C2CCCCC2C(=O)O)cc1OC (stereo unspecified),6,3,x,x,0,1,x,x,x,x
CC1(C)CC(=O)/C(=C(/O)Cc2ccccc2)C(=NCCc2ccccc2)C1,14,-1,-3,56*,-26,-40,71*,0,47,2
O=C(COC(=O)CN1C(=O)c2ccccc2C1=O)Nc1ccccc1,4,0,-26,48*,-4,-2,57*,0,8,4
COc1cc(CNCCc2ccccc2)ccc1OCC(N)=O,15,-1,3,3,-1,-9,x,x,x,x
COc1ccc(CCNC(=O)CCS(=O)(=O)c2ccc3c(c2)NC(=O)CO3)cc1OC,3,-1,-19,1,8,4,x,x,x,x
CCc1ccc[n+](-c2nc3ccccc3nc2C(=C=[N-])C#N)c1,35,-1,-13,1,12,-2,x,x,x,x
CC1(N2CCCCC2)C(=O)c2ccccc2C1=O,9,-1,3,8,2,-17,x,x,x,x
COc1ccc(/C=C/C(=O)NC(=S)NNC(=O)c2cccs2)cc1,3,-1,73*,100*,6,-18,69*,51*,50*,41*
O=c1[nH][nH]c(C(F)(F)F)c1C=NCc1ccc(Cl)cc1,15,-2,9,24,-5,-14,x,x,x,x
CC(=O)Nc1ccc(/C=N/N2C(=O)NC(C)(c3ccc(OC(F)F)cc3)C2=O)cc1 (stereo unspecified),-10,8,97*,140*,36*,53*,138*,105*,104*,93*
Cc1cc(C)nc(/N=C(\N)Nc2cccc(OCc3ccccc3)c2)n1,9,6,107*,124*,40*,73*,112*,83*,106*,90*
COc1ccc2[nH]c(=O)c(CN(CC3CCCO3)S(=O)(=O)c3ccccc3)cc2c1 (stereo unspecified),15,0,41,14,-31,-21,x,x,x,x
